According to ChEMBL document CHEMBL1146223, “Synthesis, monoamine transporter binding, properties, and functional monoamine uptake activity of 3beta-[4-methylphenyl and 4-chlorophenyl]-2 beta-[5-(substituted phenyl)thiazol-2-yl]tropanes” (J Med Chem, 2007):

How the values were obtained:
[1] = target: Norepinephrine transporter (Rattus norvegicus, UniProt Q9WTR4); experiment: Displacement of [3H]nisoxetine from NET in Sprague-Dawley rat brain; format: tissue-based
Procedure, shortened: (§1)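 Male Sprague-Dawley rats (200-250 g); striata, midbrain or frontal cortex tissue used for competition binding. Final radioligand concentrations were 0.5 nM for DAT, 0.2 nM [³H]paroxetine for SERT and 0.5 nM [³H]nisoxetine for NET.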

[2] = target: Sodium-dependent serotonin transporter (Rattus norvegicus, UniProt P31652); experiment: Displacement of [3H]paroxetine from SERT in Sprague-Dawley rat brain; format: tissue-based; procedure, shortened: as §1
[3] = target: Sodium-dependent dopamine transporter (Rattus norvegicus, UniProt P23977); experiment: Displacement of [3H]WIN-35428 from DAT in Sprague-Dawley rat brain; format: tissue-based; procedure, shortened: as §1
[4] = target: Sodium-dependent dopamine transporter (Homo sapiens, UniProt Q01959); experiment: Displacement of [125I]RTI-55 from human DAT expressed in HEK cells after 90 mins; format: cell-based, HEK293
Procedure, shortened: (§2)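 Competition binding on human DAT or SERT stably expressed in HEK293 cells, using the nonselective radioligand [¹²⁵I]RTI-55.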

[5] = target: T1, Sodium-dependent serotonin transporter (Homo sapiens, UniProt P31645); experiment: Displacement of [125I]RTI-55 from human SERT expressed in HEK cells after 90 mins; format: cell-based, HEK293; procedure, shortened: as §2
[6] = target: T1, Sodium-dependent serotonin transporter; experiment: Inhibition of human SERT in HEK cells assessed as [3H]serotonin reuptake; format: functional, cell-based, HEK293
Procedure, shortened: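 Human SERT stably expressed in HEK293 cells; the compound's block of radiolabelled serotonin reuptake was measured in these cells.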

[7] = target: T2, Sodium-dependent noradrenaline transporter (Homo sapiens, UniProt P23975); experiment: Inhibition of human NET in HEK cells assessed as [3H]norepinephrine reuptake; format: functional, cell-based, HEK293
[8] = target: T2, Sodium-dependent noradrenaline transporter; experiment: Displacement of [125I]RTI-55 from human NET expressed in HEK cells after 90 mins; format: cell-based, HEK293

Chain of Sodium-dependent serotonin transporter (Rattus norvegicus, UniProt P31652) (P31652 whole entry): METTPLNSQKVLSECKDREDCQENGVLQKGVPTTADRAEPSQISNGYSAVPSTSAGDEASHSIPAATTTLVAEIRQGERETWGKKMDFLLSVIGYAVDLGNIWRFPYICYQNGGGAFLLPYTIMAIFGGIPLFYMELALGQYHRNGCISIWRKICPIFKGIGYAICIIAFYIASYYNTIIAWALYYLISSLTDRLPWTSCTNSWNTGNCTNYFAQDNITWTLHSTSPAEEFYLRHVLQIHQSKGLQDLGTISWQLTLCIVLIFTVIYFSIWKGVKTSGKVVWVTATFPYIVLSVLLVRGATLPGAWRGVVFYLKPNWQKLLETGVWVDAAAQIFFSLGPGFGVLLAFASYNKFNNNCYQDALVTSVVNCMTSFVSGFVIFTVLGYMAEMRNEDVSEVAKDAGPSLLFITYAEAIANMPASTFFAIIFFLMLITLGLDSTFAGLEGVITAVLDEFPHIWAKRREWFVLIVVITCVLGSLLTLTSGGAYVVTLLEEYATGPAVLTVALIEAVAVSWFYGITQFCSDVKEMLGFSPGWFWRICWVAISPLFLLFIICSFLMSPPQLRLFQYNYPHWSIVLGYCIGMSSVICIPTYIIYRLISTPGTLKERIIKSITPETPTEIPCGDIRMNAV
Chain of Sodium-dependent dopamine transporter (Homo sapiens, UniProt Q01959) (Q01959 whole entry): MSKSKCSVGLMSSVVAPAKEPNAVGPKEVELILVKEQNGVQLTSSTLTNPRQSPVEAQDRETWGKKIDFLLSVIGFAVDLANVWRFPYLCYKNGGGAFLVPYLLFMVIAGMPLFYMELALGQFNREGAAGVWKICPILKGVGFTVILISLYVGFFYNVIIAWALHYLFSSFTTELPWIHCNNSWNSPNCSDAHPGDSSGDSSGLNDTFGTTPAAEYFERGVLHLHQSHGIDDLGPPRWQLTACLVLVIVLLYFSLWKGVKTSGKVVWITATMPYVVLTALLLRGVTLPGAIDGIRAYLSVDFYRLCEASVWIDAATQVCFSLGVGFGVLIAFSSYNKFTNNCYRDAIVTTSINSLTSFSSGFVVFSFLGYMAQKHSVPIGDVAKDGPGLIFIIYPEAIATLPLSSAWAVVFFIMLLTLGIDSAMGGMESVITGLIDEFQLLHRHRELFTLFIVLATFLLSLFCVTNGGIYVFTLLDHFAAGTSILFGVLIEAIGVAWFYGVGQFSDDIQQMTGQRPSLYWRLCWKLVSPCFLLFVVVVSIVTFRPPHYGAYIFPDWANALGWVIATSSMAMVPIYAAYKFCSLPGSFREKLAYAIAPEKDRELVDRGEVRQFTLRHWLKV
Chain of Sodium-dependent dopamine transporter (Rattus norvegicus, UniProt P23977) (P23977 whole entry): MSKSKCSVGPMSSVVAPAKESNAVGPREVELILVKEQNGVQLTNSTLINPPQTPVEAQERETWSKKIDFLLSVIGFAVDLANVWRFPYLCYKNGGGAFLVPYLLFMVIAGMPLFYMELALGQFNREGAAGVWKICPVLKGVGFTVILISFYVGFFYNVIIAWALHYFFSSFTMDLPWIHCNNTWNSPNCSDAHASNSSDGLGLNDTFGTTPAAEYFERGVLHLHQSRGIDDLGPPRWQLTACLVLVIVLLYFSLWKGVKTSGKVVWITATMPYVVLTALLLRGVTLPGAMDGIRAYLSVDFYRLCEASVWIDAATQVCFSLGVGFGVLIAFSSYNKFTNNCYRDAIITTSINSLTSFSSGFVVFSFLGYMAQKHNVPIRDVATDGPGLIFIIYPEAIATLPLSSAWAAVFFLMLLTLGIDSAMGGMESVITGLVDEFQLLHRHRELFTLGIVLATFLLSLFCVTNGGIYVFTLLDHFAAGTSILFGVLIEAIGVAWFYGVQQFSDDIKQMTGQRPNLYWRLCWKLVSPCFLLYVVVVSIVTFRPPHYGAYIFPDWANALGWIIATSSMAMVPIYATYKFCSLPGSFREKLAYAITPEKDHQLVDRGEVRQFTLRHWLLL
Chain of Norepinephrine transporter (Q9WTR4 whole entry): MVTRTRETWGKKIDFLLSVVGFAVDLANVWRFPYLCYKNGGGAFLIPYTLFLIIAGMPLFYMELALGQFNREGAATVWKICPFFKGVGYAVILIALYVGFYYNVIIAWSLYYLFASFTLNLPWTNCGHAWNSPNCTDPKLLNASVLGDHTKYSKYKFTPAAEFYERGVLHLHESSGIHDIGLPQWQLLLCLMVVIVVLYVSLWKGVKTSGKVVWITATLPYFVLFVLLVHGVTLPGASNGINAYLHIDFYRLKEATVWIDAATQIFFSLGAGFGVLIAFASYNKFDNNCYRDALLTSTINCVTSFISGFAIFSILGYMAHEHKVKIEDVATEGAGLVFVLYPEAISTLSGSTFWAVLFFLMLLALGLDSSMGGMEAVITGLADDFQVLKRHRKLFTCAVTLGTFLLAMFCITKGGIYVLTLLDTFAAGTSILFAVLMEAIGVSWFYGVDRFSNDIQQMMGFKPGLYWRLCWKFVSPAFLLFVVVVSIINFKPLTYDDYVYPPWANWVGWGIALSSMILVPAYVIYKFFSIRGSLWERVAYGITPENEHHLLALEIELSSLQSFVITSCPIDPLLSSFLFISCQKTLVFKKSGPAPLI
T1 sequence (P31645 whole entry): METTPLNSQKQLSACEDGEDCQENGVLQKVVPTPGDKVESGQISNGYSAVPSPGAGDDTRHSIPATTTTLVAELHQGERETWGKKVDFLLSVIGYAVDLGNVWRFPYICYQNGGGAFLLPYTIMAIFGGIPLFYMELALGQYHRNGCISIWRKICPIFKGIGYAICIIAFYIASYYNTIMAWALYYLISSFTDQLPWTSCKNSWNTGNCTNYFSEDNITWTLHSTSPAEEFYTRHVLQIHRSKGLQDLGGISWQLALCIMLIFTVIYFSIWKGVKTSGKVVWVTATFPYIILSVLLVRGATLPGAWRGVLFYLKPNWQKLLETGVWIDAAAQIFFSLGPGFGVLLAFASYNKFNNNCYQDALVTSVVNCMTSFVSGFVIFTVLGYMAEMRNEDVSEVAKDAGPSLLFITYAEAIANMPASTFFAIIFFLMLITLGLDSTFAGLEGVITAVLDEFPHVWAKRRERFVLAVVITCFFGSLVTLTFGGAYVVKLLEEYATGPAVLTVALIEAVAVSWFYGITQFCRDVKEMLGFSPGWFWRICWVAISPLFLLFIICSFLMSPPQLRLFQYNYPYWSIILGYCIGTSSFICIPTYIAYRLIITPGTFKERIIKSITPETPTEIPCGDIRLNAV
T2 sequence (P23975 whole entry): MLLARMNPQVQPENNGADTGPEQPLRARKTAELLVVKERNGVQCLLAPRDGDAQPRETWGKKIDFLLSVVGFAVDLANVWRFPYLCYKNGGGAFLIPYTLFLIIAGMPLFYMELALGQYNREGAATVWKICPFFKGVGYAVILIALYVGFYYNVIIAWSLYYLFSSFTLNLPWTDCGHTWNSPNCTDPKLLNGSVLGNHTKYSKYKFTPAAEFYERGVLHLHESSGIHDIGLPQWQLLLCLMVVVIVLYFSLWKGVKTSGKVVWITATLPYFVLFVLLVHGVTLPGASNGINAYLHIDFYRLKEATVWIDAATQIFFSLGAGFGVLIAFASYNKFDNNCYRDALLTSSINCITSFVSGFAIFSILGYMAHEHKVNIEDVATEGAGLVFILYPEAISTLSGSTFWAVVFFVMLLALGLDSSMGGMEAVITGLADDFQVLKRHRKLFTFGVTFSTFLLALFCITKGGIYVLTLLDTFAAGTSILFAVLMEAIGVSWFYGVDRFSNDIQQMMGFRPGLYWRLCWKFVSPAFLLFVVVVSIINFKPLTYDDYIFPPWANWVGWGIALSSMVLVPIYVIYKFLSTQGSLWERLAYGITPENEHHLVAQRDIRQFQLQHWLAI

For `COc1ccc(-c2cnc([C@H]3[C@@H](c4ccc(C)cc4)C[C@@H]4CC[C@H]3N4C)s2)cc1OC`, which Ki [1] is on record?
Its Ki is > 2000 nM.

And the Ki [2]?
Its Ki is > 2000 nM.

And the IC50 [3]?
Its IC50 is 83 nM.

What about the Ki [4] of the same molecule?
The Ki was 529 nM.

What about the Ki [5] of the same molecule?
The Ki was 7710 nM.

What about the IC50 [6] of the same molecule?
The IC50 was > 10 µM.

What does the source list for `COc1ccc(-c2cnc([C@H]3[C@@H](c4ccc(C)cc4)C[C@@H]4CC[C@H]3N4C)s2)cc1`?
Ki [1]: > 2000 nM; IC50 [7]: 1810 nM; Ki [2]: > 2000 nM; IC50 [3]: 15 nM; Ki [4]: 53 nM; Ki [5]: 3670 nM; Ki [8]: 3.63 µM; IC50 [6]: 6.8 µM

`Cc1ccc([C@H]2C[C@@H]3CC[C@H]([C@H]2c2ncc(-c4cccc([N+](=O)[O-])c4)s2)N3C)cc1` was tested. Which Ki [1] did it give?
Its Ki is > 2000 nM.

What about the Ki [2] of the same molecule?
The Ki was 10000 nM.

And the IC50 [3]?
The IC50 was 4 nM.

And the Ki [4]?
The Ki was 14 nM.

What about the Ki [5] of the same molecule?
Its Ki is 580 nM.

And the IC50 [6]?
The IC50 was 2.38 µM.

For `CN1[C@H]2CC[C@@H]1[C@@H](c1ncc(-c3ccccc3)s1)[C@@H](c1ccc(Cl)cc1)C2`, which Ki [1] is on record?
Its Ki is 8560 nM.

What about the IC50 [7] of the same molecule?
Its IC50 is 750 nM.

What about the Ki [2] of the same molecule?
The Ki was > 2000 nM.

What about the IC50 [3] of the same molecule?
Its IC50 is 5.7 nM.

And the Ki [4]?
Its Ki is 18 nM.

What about the Ki [5] of the same molecule?
Its Ki is 2670 nM.

What about the Ki [8] of the same molecule?
The Ki was 1.84 µM.

And the IC50 [6]?
The IC50 was 2.71 µM.

`CN1[C@H]2CC[C@@H]1[C@@H](c1ncc(-c3ccc(Cl)cc3)s1)[C@@H](c1ccc(Cl)cc1)C2` was tested. Which Ki [1] did it give?
The Ki was > 2000 nM.

What about the Ki [2] of the same molecule?
The Ki was 903 nM.

And the IC50 [3]?
Its IC50 is 20 nM.

What about the Ki [4] of the same molecule?
Its Ki is 28 nM.

And the Ki [5]?
The Ki was 2390 nM.

And the IC50 [6]?
Its IC50 is 4.4 µM.

Which Ki [1] does the source give for `CN1[C@H]2CC[C@@H]1[C@@H](c1ncc(-c3cccc(Br)c3)s1)[C@@H](c1ccc(Cl)cc1)C2` here?
The Ki was > 2000 nM.

And the Ki [2]?
The Ki was 280 nM.

And the IC50 [3]?
The IC50 was 18 nM.

What about the Ki [4] of the same molecule?
Its Ki is 39 nM.

And the Ki [5]?
Its Ki is 1500 nM.

What about the IC50 [6] of the same molecule?
Its IC50 is 4 µM.

Which results are given for `CN1[C@H]2CC[C@@H]1[C@@H](c1ncc(-c3ccc([N+](=O)[O-])cc3)s1)[C@@H](c1ccc(Cl)cc1)C2`?
Ki [1]: > 2000 nM; Ki [2]: 980 nM; IC50 [3]: 20 nM; Ki [4]: 6.1 nM; Ki [5]: 1820 nM; IC50 [6]: 3.6 µM

How did the Ki [1] turn out when `COc1ccc(-c2cnc([C@H]3[C@@H](c4ccc(Cl)cc4)C[C@@H]4CC[C@H]3N4C)s2)cc1` was run?
Its Ki is > 2000 nM.

What about the Ki [2] of the same molecule?
The Ki was 800 nM.

And the IC50 [3]?
Its IC50 is 14 nM.

What about the Ki [4] of the same molecule?
The Ki was 8.6 nM.

And the Ki [5]?
The Ki was 5200 nM.

And the IC50 [6]?
Its IC50 is 6.7 µM.

Which Ki [1] does the source give for `Cc1ccc([C@H]2C[C@@H]3CC[C@H]([C@H]2c2ncc(-c4ccc(Cl)cc4)s2)N3C)cc1` here?
Its Ki is > 2000 nM.

And the Ki [2]?
The Ki was 1110 nM.

And the IC50 [3]?
Its IC50 is 22 nM.

And the Ki [4]?
The Ki was 212 nM.

What about the Ki [5] of the same molecule?
Its Ki is 1320 nM.

What about the IC50 [6] of the same molecule?
The IC50 was 0.377 µM.

`Cc1ccc([C@H]2C[C@@H]3CC[C@H]([C@H]2c2ncc(-c4ccc([N+](=O)[O-])cc4)s2)N3C)cc1` was tested. Which Ki [1] did it give?
Its Ki is > 2000 nM.

And the Ki [2]?
Its Ki is 1690 nM.

What about the IC50 [3] of the same molecule?
The IC50 was 41 nM.

And the Ki [4]?
Its Ki is 140 nM.

And the Ki [5]?
Its Ki is 1640 nM.

What about the IC50 [6] of the same molecule?
Its IC50 is 3.17 µM.

`Cc1ccc([C@H]2C[C@@H]3CC[C@H]([C@H]2c2ncc(-c4ccc(F)cc4)s2)N3C)cc1` was tested. Which Ki [1] did it give?
The Ki was > 2000 nM.

And the Ki [2]?
The Ki was 2240 nM.

And the IC50 [3]?
The IC50 was 12 nM.

What about the Ki [4] of the same molecule?
The Ki was 61 nM.

And the Ki [5]?
The Ki was 1720 nM.

What about the IC50 [6] of the same molecule?
Its IC50 is 3.2 µM.

Which results are given for `Cc1ccc([C@H]2C[C@@H]3CC[C@H]([C@H]2c2ncc(-c4ccc(Br)cc4)s2)N3C)cc1`?
Ki [4]: 130 nM; Ki [5]: 1870 nM; IC50 [6]: 1.84 µM

With `Cc1ccc([C@H]2C[C@@H]3CC[C@H]([C@H]2c2ncc(-c4ccc(Cl)c(Cl)c4)s2)N3C)cc1` as the molecule, how does the Ki [1] read?
The Ki was > 2000 nM.

What about the IC50 [7] of the same molecule?
The IC50 was 4000 nM.

What about the Ki [2] of the same molecule?
The Ki was 190 nM.

What about the IC50 [3] of the same molecule?
Its IC50 is 102 nM.

And the Ki [4]?
The Ki was 105 nM.

And the Ki [5]?
The Ki was 2940 nM.

And the Ki [8]?
The Ki was > 6.1 µM.

What about the IC50 [6] of the same molecule?
Its IC50 is 4.4 µM.

`CN1[C@H]2CC[C@@H]1[C@@H](c1ncc(-c3ccc(Cl)c(Cl)c3)s1)[C@@H](c1ccc(Cl)cc1)C2` was tested. Which Ki [1] did it give?
Its Ki is > 2000 nM.

And the Ki [2]?
The Ki was 380 nM.

And the IC50 [3]?
The IC50 was 440 nM.

And the Ki [4]?
The Ki was 66 nM.

And the Ki [5]?
The Ki was 2710 nM.

What about the IC50 [6] of the same molecule?
Its IC50 is 5.3 µM.

With `CN1[C@H]2CC[C@@H]1[C@@H](c1ncc(-c3ccc(Br)cc3)s1)[C@@H](c1ccc(Cl)cc1)C2` as the molecule, how does the Ki [1] read?
The Ki was > 2000 nM.

What about the Ki [2] of the same molecule?
The Ki was 840 nM.

What about the Ki [5] of the same molecule?
Its Ki is 5700 nM.

And the IC50 [6]?
Its IC50 is 8.22 µM.

Which Ki [1] does the source give for `CN1[C@H]2CC[C@@H]1[C@@H](c1ncc(-c3cccc([N+](=O)[O-])c3)s1)[C@@H](c1ccc(Cl)cc1)C2` here?
Its Ki is > 2000 nM.

What about the Ki [2] of the same molecule?
Its Ki is 301 nM.

And the IC50 [3]?
The IC50 was 5 nM.

And the Ki [4]?
The Ki was 7.7 nM.

What about the Ki [5] of the same molecule?
Its Ki is 740 nM.

What about the IC50 [6] of the same molecule?
Its IC50 is 1.61 µM.

For `COc1ccc(-c2cnc([C@H]3[C@@H](c4ccc(Cl)cc4)C[C@@H]4CC[C@H]3N4C)s2)cc1OC`, which Ki [1] is on record?
Its Ki is > 2000 nM.

What about the Ki [2] of the same molecule?
Its Ki is 1510 nM.

What about the IC50 [3] of the same molecule?
Its IC50 is 65 nM.

And the Ki [4]?
Its Ki is 234 nM.

What about the Ki [5] of the same molecule?
Its Ki is 3590 nM.

And the IC50 [6]?
The IC50 was > 6.8 µM.

For `CN1[C@H]2CC[C@@H]1[C@@H](c1ncc(-c3ccc(F)cc3)s1)[C@@H](c1ccc(Cl)cc1)C2`, which Ki [1] is on record?
Its Ki is > 2000 nM.

What about the Ki [2] of the same molecule?
Its Ki is 371 nM.

And the IC50 [3]?
Its IC50 is 6 nM.

And the Ki [4]?
The Ki was 12 nM.

What about the Ki [5] of the same molecule?
Its Ki is 653 nM.

What about the IC50 [6] of the same molecule?
Its IC50 is 1.01 µM.

With `Cc1ccc([C@H]2C[C@@H]3CC[C@H]([C@H]2c2ncc(-c4cccc(Br)c4)s2)N3C)cc1` as the molecule, how does the Ki [1] read?
The Ki was > 2000 nM.

And the Ki [2]?
Its Ki is 312 nM.

What about the IC50 [3] of the same molecule?
Its IC50 is 10 nM.

What about the Ki [4] of the same molecule?
The Ki was 12 nM.

And the Ki [5]?
The Ki was 870 nM.

And the IC50 [6]?
Its IC50 is 3.86 µM.

With `COC(=O)[C@H]1[C@@H](c2ccccc2)C[C@@H]2CC[C@H]1N2C` [TROPARIL] as the molecule, how does the Ki [1] read?
The Ki was 920 nM.

And the IC50 [3]?
Its IC50 is 23 nM.
